Assay results: ChEMBL document CHEMBL1641558, “A novel series of potent and selective EP(4) receptor ligands: facile modulation of agonism and antagonism” (Bioorg Med Chem Lett, 2011)
The source made the active and inactive calls. No cut-off for these calls is given here.

Experiments:
[1] = Drug excretion in rat bile assessed as total radioactivity after 24 hrs; type: ADME; details: in vivo
[2] = system: Hepatocyte; assay: Oxidative metabolism in rat hepatocytes assessed as protein covalent binding per mg of protein after 2 hrs; type: ADME, cell-based
[3] = system: Hepatocyte; assay: Oxidative metabolism in human hepatocytes assessed as protein covalent binding per mg of protein after 2 hrs; type: ADME, cell-based
[4] = organism: Rattus norvegicus; assay: covalent protein labeling in rat assessed per mg of protein; type: ADME, organism-based; details: in vivo
[5] = molecular target: T1, Prostaglandin E2 receptor EP4 subtype (Homo sapiens, UniProt P35408); assay: Displacement of [3H]PGE2 from human prostanoid EP4 receptor expressed in HEK293-EBNA cells after 60 mins by scintillation counting; type: cell-based
[6] = molecular target: T1, Prostaglandin E2 receptor EP4 subtype; assay: Antagonist activity at human prostanoid EP4 receptor expressed in HEK293 cells assessed as inhibition of PGE2-induced cAMP accumulation by scintillation proximity assay; type: functional, cell-based
Summary of the method: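 HEK293 cells expressing EP4 receptors. Antagonism is read as inhibition of PGE2-evoked rise in intracellular cAMP, reported as IC50. Agonism is read as cAMP elevation in the same cells without PGE2, reported as EC50.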

[7] = organism: Homo sapiens; assay: Selectivity ratio of Ki for human prostanoid EP2 receptor to Ki for human prostanoid EP4
[8] = organism: Homo sapiens; assay: Selectivity ratio of Ki for human prostanoid DP receptor to Ki for human prostanoid EP4
[9] = organism: Homo sapiens; assay: Selectivity ratio of Ki for human prostanoid EP1 receptor to Ki for human prostanoid EP4
[10] = organism: Homo sapiens; assay: Selectivity ratio of Ki for human prostanoid EP3 receptor to Ki for human prostanoid EP4
[11] = organism: Homo sapiens; assay: Selectivity ratio of Ki for human prostanoid FP receptor to Ki for human prostanoid EP4
[12] = organism: Homo sapiens; assay: Selectivity ratio of Ki for human prostanoid IP receptor to Ki for human prostanoid EP4
[13] = organism: Homo sapiens; assay: Selectivity ratio of Ki for human prostanoid TP receptor to Ki for human prostanoid EP4
[14] = Half life in rat at 20 mg/kg, po and 5 mg/kg, iv; type: ADME, organism-based; details: in vivo
Summary of the method: (§1)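 Rat pharmacokinetics with potassium salts, given 20 mg/kg orally in 0.5% methocel and 5 mg/kg intravenously in 60% PEG 200. Half-life, oral bioavailability and clearance derived from these dosings.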

[15] = Bioavailability in rat at 20 mg/kg, po and 5 mg/kg, iv; type: ADME, organism-based; details: in vivo; summary of the method: as §1
[16] = Clearance in rat at 20 mg/kg, po and 5 mg/kg, iv; type: ADME, organism-based; details: in vivo; summary of the method: as §1
[17] = molecular target: T1, Prostaglandin E2 receptor EP4 subtype; assay: Agonist activity at human prostanoid EP4 receptor expressed in HEK293 cells assessed as cAMP accumulation by scintillation proximity assay
[18] = Metabolic stability in rat hepatocytes assessed as parent compound remaining after 2 hrs; type: ADME, cell-based, Hepatocyte; details: read-out: Stability
Summary of the method: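 Incubation with rat hepatocytes for 2 h. The mixture is analysed by LC/MS for percent parent remaining and metabolite identity.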

[19] = system: Rattus norvegicus; assay: Antiinflammatory activity in rat assessed as inhibition of complete Freund's adjuvant-induced paw swelling administered daily once 9 days after adjuvant challenge measured on day 18; type: functional, organism-based
Summary of the method: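 Adjuvant arthritis in rats: complete Freund's adjuvant injected into the left hind paw on day 0. Dosing once daily for 9 days, starting on day 9. Secondary paw volume measured on day 18. Percent inhibition is calculated from the difference between each treated group (n = 7/group) and vehicle control; SEM reported.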

[20] = system: Rattus norvegicus; assay: Analgesic activity against carrageenan-induced mechanical hyperalgesia in rat assessed as paw withdrawal latency at 10 mg/kg; type: functional
Summary of the method: (§2)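 Rats given carrageenan injection into the paw at t = 0 h, test article dosed at t = 2 h. At t = 3 h mechanical pressure is applied to the paw and paw withdrawal latency is recorded. Statistics by one-way ANOVA with Dunnett's test versus vehicle control.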

[21] = organism: Rattus norvegicus; assay: Analgesic activity against carrageenan-induced mechanical hyperalgesia in rat assessed as paw withdrawal latency; type: functional, organism-based; summary of the method: as §2
[22] = system: Rattus norvegicus; assay: Antiinflammatory activity in rat assessed as inhibition of complete Freund's adjuvant-induced paw swelling at 0.6 mg/kg administered daily once 9 days after adjuvant challenge measured on day 18

T1 sequence (P35408 whole entry): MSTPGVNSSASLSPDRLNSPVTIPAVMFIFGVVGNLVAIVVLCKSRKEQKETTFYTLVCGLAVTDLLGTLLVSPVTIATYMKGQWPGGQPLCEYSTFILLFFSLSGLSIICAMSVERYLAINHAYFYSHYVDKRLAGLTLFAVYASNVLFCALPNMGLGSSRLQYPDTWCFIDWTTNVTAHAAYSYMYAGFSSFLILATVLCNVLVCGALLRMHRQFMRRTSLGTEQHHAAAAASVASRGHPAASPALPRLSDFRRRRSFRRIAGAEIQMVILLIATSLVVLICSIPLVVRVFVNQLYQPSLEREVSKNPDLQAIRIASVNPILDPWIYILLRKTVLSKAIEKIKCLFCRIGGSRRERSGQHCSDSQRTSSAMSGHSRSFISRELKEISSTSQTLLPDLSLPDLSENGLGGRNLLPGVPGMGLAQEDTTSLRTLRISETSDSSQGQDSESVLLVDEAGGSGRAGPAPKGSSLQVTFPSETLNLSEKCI

Row | SMILES | Ki [5] | IC50 [6] | Ratio Ki [7] | Ratio Ki [8] | Ratio Ki [9] | Ratio Ki [10] | Ratio Ki [11] | Ratio Ki [12] | Ratio Ki [13] | half-life [14] | bioavailability [15] | clearance [16] | EC50 [17] | other results
1 | [3H]c1cc2c(c(C(=O)N[C@@H](C)c3ccc(C(=O)O)cc3)c1)N(Cc1ccc(C(F)(F)F)cc1)CC2 |  |  |  |  |  |  |  |  |  |  |  |  |  | Activity [1]: 86%; Activity [2]: 56 pmolequiv/mg; Activity [3]: 28 pmolequiv/mg; Activity [4]: 5 pmol
2 | C[C@H](NC(=O)c1cccc2c1N(Cc1cccc(Cl)c1)CC2)c1ccc(C(=O)O)cc1 | 0.44 nM | > 10000 nM | 595 | > 1000 | > 1000 | > 1000 | > 1000 | > 1000 | > 1000 | 4.4 h | 65% | 26 mL/min/kg | 0.82 nM | 
3 | C[C@H](NC(=O)c1cccc2c1N(Cc1ccc(C(F)(F)F)cc1)CC2)c1ccc(C(=O)O)cc1 | 0.37 nM | 2.1 nM | > 1000 | > 1000 | > 1000 | > 1000 | > 1000 | > 1000 | > 1000 | 4.1 h | 48% | 11 mL/min/kg |  | remaining at 2 h [18]: 36%; inhibition [19]: Dose-dependent effect; Activity [20]: 64%; Activity [21]: Dose-dependent effect; inhibition [22]: Active
4 | C[C@H](NC(=O)c1cccc2c1N(Cc1cccc(C(F)(F)F)c1)CC2)c1ccc(C(=O)O)cc1 | 0.4 nM | > 10000 nM | > 1000 | > 1000 | > 1000 | > 1000 | > 1000 | > 1000 | > 1000 |  |  |  | 0.2 nM | 
